Laboratory results reported in PMC5481492 (Chemico-biological interactions, 2016).
Like-named read-outs stand apart in the source and are kept apart here.

How the values were obtained:
horse liver ADH1E S48T [1] = target: T1, horse liver ADH1E S48T (Equus caballus, UniProt P00327, S49T); test: Steady-state kinetics, S48T enzyme; format: biochemical; details: for Ratio of V/Km for (R)- to (S)-enantiomers: enantioselectivity; for Michaelis constant for coenzyme (Ka NAD+, Kq NADH) / Ki / Turnover number (V1/Et ethanol oxidation, V2/Et acetaldehyde reduction): pH 8.0, 25 °C; for Michaelis constant for coenzyme (Ka NAD+, Kq NADH): both substrates varied; for Ki: read-out: Inhibition constant for coenzyme (Kia NAD+, Kiq NADH)
T1 sequence (P00327 whole entry S49T): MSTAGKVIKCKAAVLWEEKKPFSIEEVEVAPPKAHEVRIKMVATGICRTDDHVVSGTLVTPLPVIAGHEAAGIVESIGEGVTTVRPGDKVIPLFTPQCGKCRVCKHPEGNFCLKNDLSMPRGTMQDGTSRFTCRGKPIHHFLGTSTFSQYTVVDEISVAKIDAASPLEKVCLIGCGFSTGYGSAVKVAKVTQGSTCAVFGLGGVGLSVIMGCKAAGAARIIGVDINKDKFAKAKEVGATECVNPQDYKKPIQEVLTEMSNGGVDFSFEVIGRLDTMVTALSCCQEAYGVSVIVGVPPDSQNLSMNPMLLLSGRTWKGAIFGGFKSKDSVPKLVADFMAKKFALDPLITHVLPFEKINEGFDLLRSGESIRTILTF

[2] = target: T2, horse liver ADH1E S48T/F93A (Equus caballus, UniProt P00327, F94A/S49T); test: Steady-state kinetics, S48T/F93A enzyme; format: biochemical; details: for Increase of the R/S ratio (inversion of enantioselectivity) as compared to wild-type enzyme: S48T/F93A relative to wild-type; for Ratio of V/Km for (R)- to (S)-enantiomers: enantioselectivity; for Michaelis constant for coenzyme (Ka NAD+, Kq NADH) / Ki / Turnover number (V1/Et ethanol oxidation, V2/Et acetaldehyde reduction): pH 8.0, 25 °C; for Michaelis constant for coenzyme (Ka NAD+, Kq NADH): both substrates varied; for Ki: read-out: Inhibition constant for coenzyme (Kia NAD+, Kiq NADH)
T2 sequence (P00327 whole entry S49T/F94A): as the sequence (P00327 whole entry S49T) above, with F94A counted along it

horse liver ADH1E F93A [3] = target: T3, horse liver ADH1E F93A (Equus caballus, UniProt P00327, F94A); test: Steady-state kinetics, F93A enzyme; format: biochemical; details: for Ratio of V/Km for (R)- to (S)-enantiomers: enantioselectivity; for Michaelis constant for coenzyme (Ka NAD+, Kq NADH): both substrates varied; for Ki: read-out: Inhibition constant for coenzyme (Kia NAD+, Kiq NADH)
T3 sequence (P00327 whole entry F94A): as the sequence (P00327 whole entry S49T) above, with T49S, F94A counted along it

[4] = target: T4, horse liver ADH1E (EqADH1E), wild-type (Equus caballus, UniProt P00327); test: Steady-state kinetics, wild-type enzyme; format: biochemical; details: enantioselectivity
T4 sequence (P00327 whole entry): as the sequence (P00327 whole entry S49T) above, with T49S counted along it

[5] = target: T4, horse liver ADH1E (EqADH1E), wild-type; details: pH 8.5, 25 °C, cited from earlier work
[6] = target: T4, horse liver ADH1E (EqADH1E), wild-type; details: value in parentheses; cited from earlier work
[7] = target: T2, horse liver ADH1E S48T/F93A; test: Transient; format: biochemical; details: pH 8.0, 25 °C; 2 mM NAD+ (oxidation) or stoichiometric NADH (reduction)
Method in brief: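 Stopped-flow (three-syringe, 2.5 ms dead time) at 25 °C in 33 mM sodium phosphate, 0.25 mM EDTA, pH 8.0. Enzyme at 6–15 μN (active sites) was mixed with 2 mM NAD⁺ and varied alcohol (oxidation), or with NADH equal to the enzyme concentration and varied carbonyl compound (reduction). A328 bursts (Δε 5500 M⁻¹cm⁻¹) were fitted as first-order; rate constants were analysed against substrate concentration.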

horse liver ADH1E F93A [8] = target: T3, horse liver ADH1E F93A; test: Transient; format: biochemical; details: for K m (transient reaction) / k max (transient oxidation): pH 8.0, 25 °C, 2 mM NAD+
horse liver ADH1E F93A [9] = target: T3, horse liver ADH1E F93A; details: cited from earlier work; for Substrate deuterium isotope effect on k max: value in brackets
[10] = target: T4, horse liver ADH1E (EqADH1E), wild-type; details: pH 8.0, 25 °C; cited from earlier work
horse liver ADH1E S48A = horse liver ADH1E S48A (Equus caballus, UniProt P00327, S49A); test: Steady-state kinetics, S48A enzyme; format: biochemical; details: pH 8.0, 25 °C; for Michaelis constant for coenzyme (Ka NAD+, Kq NADH): both substrates varied; for Ki: read-out: Inhibition constant for coenzyme (Kia NAD+, Kiq NADH)
horse liver ADH1E S48A, sequence (P00327 whole entry S49A): as the sequence (P00327 whole entry S49T) above, with T49A counted along it

[11] = target: T4, horse liver ADH1E (EqADH1E), wild-type; details: cited from earlier work
[12] = target: T2, horse liver ADH1E S48T/F93A; test: Inhibition of ethanol oxidation, S48T/F93A enzyme; format: biochemical
horse liver ADH1E F93A [13] = target: T3, horse liver ADH1E F93A; test: Inhibition of ethanol oxidation, F93A enzyme; format: biochemical
horse liver ADH1E S48T [14] = target: T1, horse liver ADH1E S48T; test: Inhibition of ethanol oxidation, S48T enzyme; format: biochemical
[15] = competitive against ethanol, pH 8.0, 25 °C

With CCC(C)O (stereo not shown) [2-Butanol, 2-butanol] the “Ratio of V/Km for (R)- to (S)-enantiomers” value (“Ratio of V/Km” for short) (horse liver ADH1E S48T [1]) was 0.88, the “Increase of the R/S ratio (inversion of enantioselectivity) as compared to wild-type enzyme” value [2] was 10 fold and the “Ratio of V/Km” value [2] was 4.3. For the same molecule, the “Ratio of V/Km” value (horse liver ADH1E F93A [3]) was 1.1 and the “Ratio of V/Km” value [4] was 0.45.

For CCC(C)=O [2-Butanone, 2-butanone], the “Binding rate constant k−6” value ([5]; (pro-R)-2-butanone pathway) is listed as 6.5 M⁻¹ s⁻¹, the “Dissociation rate constant k6” value ([5]; (pro-R)-2-butanone pathway) is listed as 4.3 s⁻¹ and the “Binding rate constant k−6” value ([5]; (pro-S)-2-butanone pathway) is listed as 180 M⁻¹ s⁻¹. The “Dissociation rate constant k6” value ([5]; (pro-S)-2-butanone pathway) was 2.5 s⁻¹, the Km ([2]; ketone reduction, 0.1 mM NADH) was 12.7 ± 0.9 mM and the V2/Et ([2]; ketone reduction, 0.1 mM NADH) was 0.081 ± 0.002 s⁻¹. The “k max (transient oxidation or reduction)” value [6] was 0.12 s⁻¹, the “K m (transient reaction)” value [7] was 29 mM and the “k max (transient oxidation or reduction)” value [7] was 0.14 s⁻¹.

With CCCCCCC(C)O (stereo not shown) [2-Octanol, 2-octanol] the “Ratio of V/Km” value (horse liver ADH1E S48T [1]) was 0.023, the “Increase of the R/S ratio (inversion of enantioselectivity) as compared to wild-type enzyme” value [2] was 590 fold and the “Ratio of V/Km” value [2] was 2.0. The “Ratio of V/Km” value (horse liver ADH1E F93A [3]) was 0.62 and the “Ratio of V/Km” value [4] was 0.0034.

For CC[C@@H](C)O [(R)-2-Butanol, (R)-2-butanol], the “K m (transient reaction)” value (horse liver ADH1E F93A [8]) is given as 1.2 mM, the “k max (transient oxidation)” value (horse liver ADH1E F93A [8]) is given as 44 s⁻¹ and the “k max (transient oxidation or reduction)” value [6] is given as 15 s⁻¹. For the same molecule, the “K m (transient reaction)” value [7] was 26 mM and the “k max (transient oxidation or reduction)” value [7] was 130 s⁻¹.

For CC[C@H](C)O [(S)-2-Butanol, (S)-2-butanol], the “K m (transient reaction)” value (horse liver ADH1E F93A [8]) is given as 1.3 mM, the “k max (transient oxidation)” value (horse liver ADH1E F93A [8]) is given as 29 s⁻¹ and the “k max (transient oxidation or reduction)” value [6] is given as 2.5 s⁻¹. For the same molecule, the “K m (transient reaction)” value [7] was 4.9 mM and the “k max (transient oxidation or reduction)” value [7] was 16 s⁻¹.

In the case of O=Cc1ccccc1 [Benzaldehyde, benzaldehyde], the “K m (transient reaction)” value [6] is listed as 0.49 mM, the “k max (transient oxidation or reduction)” value [6] is listed as 320 s⁻¹ and the “k max (transient oxidation or reduction)” value (horse liver ADH1E F93A [9]) is listed as 2.2 s⁻¹. For the same molecule, the “Substrate deuterium isotope effect on k max” value (horse liver ADH1E F93A [9]) was 3.4, the “K m (transient reaction)” value [7] was 0.26 mM and the “k max (transient oxidation or reduction)” value [7] was 0.67 s⁻¹.

In the case of OCc1ccccc1 [Benzyl alcohol, benzyl alcohol], the “K m (transient reaction)” value [6] is given as 0.03 mM, the “k max (transient oxidation or reduction)” value [6] is given as 24 s⁻¹ and the “k max (transient oxidation or reduction)” value (horse liver ADH1E F93A [9]) is given as 3.3 s⁻¹. For the same molecule, the “Substrate deuterium isotope effect on k max” value (horse liver ADH1E F93A [9]) was 4.0, the “K m (transient reaction)” value [7] was 15 mM and the “k max (transient oxidation or reduction)” value [7] was 78 s⁻¹.

For NC(=O)C1=CN([C@@H]2O[C@H](COP(=O)(O)OP(=O)(O)OC[C@H]3O[C@@H](n4cnc5c(N)ncnc54)[C@H](O)[C@@H]3O)[C@@H](O)[C@H]2O)C=CC1 [NADH], the “Rate constant for binding of NADH” value (horse liver ADH1E F93A [8]; transient kinetics, stated in a paragraph on the F93A and S48T/F93A enzymes) was 1e+07 M⁻¹ s⁻¹, the “Michaelis constant for coenzyme (Ka NAD+, Kq NADH)” value (from here on “Michaelis constant for coenzyme”) (horse liver ADH1E S48T [1]) was 6.3 µM and the Ki (horse liver ADH1E S48T [1]) was 0.57 µM. For the same molecule, the “Michaelis constant for coenzyme” value [2] was 5.0 µM, the Ki [2] was 0.054 µM and the “Michaelis constant for coenzyme” value (horse liver ADH1E F93A [3]; pH 8.0, 25 °C) was 1.9 µM. For the same molecule, the Ki (horse liver ADH1E F93A [3]; pH 8.0, 25 °C) was 0.036 µM, the “Michaelis constant for coenzyme” value [10] was 5.8 µM and the “Michaelis constant for coenzyme” value (horse liver ADH1E S48A) was 44 µM. It also gave a Ki (horse liver ADH1E S48A) of 21 µM.

In the case of NC(=O)c1ccc[n+]([C@@H]2O[C@H](COP(=O)([O-])OP(=O)(O)OC[C@H]3O[C@@H](n4cnc5c(N)ncnc54)[C@H](O)[C@@H]3O)[C@@H](O)[C@H]2O)c1 [NAD^+], the “Michaelis constant for coenzyme” value (horse liver ADH1E S48T [1]) is reported as 11 µM, the Ki (horse liver ADH1E S48T [1]) is reported as 15 µM and the “Michaelis constant for coenzyme” value [2] is reported as 4.4 µM. The Ki [2] was 33 µM, the “Michaelis constant for coenzyme” value (horse liver ADH1E F93A [3]; pH 8.0, 25 °C) was 3.3 µM and the Ki (horse liver ADH1E F93A [3]; pH 8.0, 25 °C) was 44 µM. For the same molecule, the “Michaelis constant for coenzyme” value [10] was 3.9 µM, the “Michaelis constant for coenzyme” value (horse liver ADH1E S48A) was 200 µM and the Ki (horse liver ADH1E S48A) was 110 µM.

In the case of c1cn[nH]c1 [Pyrazole, pyrazole], the Ki [11] is listed as 0.2 µM, the Type of inhibition [12] is listed as “competitive inhibitor against varied concentrations of ethanol” and the Ki [12, 15] is listed as 8.1 µM.

In the case of CC=O [acetaldehyde], the “Turnover number (V1/Et ethanol oxidation, V2/Et acetaldehyde reduction)” value (horse liver ADH1E S48T [1]) is listed as 20 s⁻¹, the “Turnover number (V1/Et ethanol oxidation, V2/Et acetaldehyde reduction)” value [2] is listed as 35 s⁻¹ and the “K m (transient reaction)” value [6] is listed as 2.1 mM. The “k max (transient oxidation or reduction)” value [6] was 390 s⁻¹, the “Turnover number (V1/Et ethanol oxidation, V2/Et acetaldehyde reduction)” value (horse liver ADH1E F93A [3]; pH 8.0, 25 °C) was 20 s⁻¹ and the “Turnover number (V1/Et ethanol oxidation, V2/Et acetaldehyde reduction)” value [10] was 47 s⁻¹. For the same molecule, the “Turnover number (V1/Et ethanol oxidation, V2/Et acetaldehyde reduction)” value (horse liver ADH1E S48A) was 0.29 s⁻¹, the “K m (transient reaction)” value [7] was 150 mM and the “k max (transient oxidation or reduction)” value [7] was 58 s⁻¹.

With CCO [ethanol] the “K m (transient reaction)” value (horse liver ADH1E F93A [8]) was 26 mM, the “k max (transient oxidation)” value (horse liver ADH1E F93A [8]) was 22 s⁻¹ and the “Turnover number (V1/Et ethanol oxidation, V2/Et acetaldehyde reduction)” value (horse liver ADH1E S48T [1]) was 1.7 s⁻¹. The “Turnover number (V1/Et ethanol oxidation, V2/Et acetaldehyde reduction)” value [2] was 0.29 s⁻¹, the “K m (transient reaction)” value [6] was 4.1 mM and the “k max (transient oxidation or reduction)” value [6] was 180 s⁻¹. For the same molecule, the “Catalytic efficiency (V1/EtKb, V2/EtKp)” value (horse liver ADH1E F93A [3]; pH 8.0, 25 °C) was 1.7 mM⁻¹ s⁻¹, the “Turnover number (V1/Et ethanol oxidation, V2/Et acetaldehyde reduction)” value (horse liver ADH1E F93A [3]; pH 8.0, 25 °C) was 0.35 s⁻¹ and the “Catalytic efficiency (V1/EtKb, V2/EtKp)” value [10] was 10 mM⁻¹ s⁻¹. The “Turnover number (V1/Et ethanol oxidation, V2/Et acetaldehyde reduction)” value [10] was 3.5 s⁻¹, the “Turnover number (V1/Et ethanol oxidation, V2/Et acetaldehyde reduction)” value (horse liver ADH1E S48A) was 0.01 s⁻¹ and the “K m (transient reaction)” value [7] was 38 mM. The “k max (transient oxidation or reduction)” value [7] was 72 s⁻¹.

For OCC(F)(F)C(F)(F)C(F)(F)F [heptafluorobutanol], the Ki [11] is listed as 5.3 µM and the Ki [12, 15] is listed as 53 µM.

In the case of OCc1c(F)c(F)c(F)c(F)c1F [pentafluorobenzyl alcohol, 2,3,4,5,6-pentafluorobenzyl alcohol], the Ki [11, 15] is listed as 0.52 µM, the Ki (horse liver ADH1E F93A [13]) is listed as 51 µM and the Ki [12] is listed as over 10000 µM. For the same molecule, the Ki (horse liver ADH1E S48T [14]) was 740 µM.

In the case of CC(O)c1ccccc1 (stereo not shown) [sec-Phenethyl alcohol, sec-phenethyl alcohol], the “Increase of the R/S ratio (inversion of enantioselectivity) as compared to wild-type enzyme” value [2] is reported as 190 fold, the “Ratio of V/Km” value [2] is reported as 13 and the “Ratio of V/Km” value (horse liver ADH1E F93A [3]) is reported as 0.34. For the same molecule, the “Ratio of V/Km” value [4] was 0.067.

In the case of OCC(F)(F)F [trifluoroethanol, 2,2,2-trifluoroethanol], the Ki [11, 15] is listed as 8.4 µM, the Ki (horse liver ADH1E F93A [13]) is listed as 53 µM and the Ki [12] is listed as 600 µM. The Type of inhibition [12] was “uncompetitive inhibitor against varied concentrations of NAD^+” and the Ki (horse liver ADH1E S48T [14]) was 98 µM.
